Reference: ChEMBL document CHEMBL1157100, “The alkyl-connected 2-amino-6-vinylpurine (AVP) crosslinking agent for improved selectivity to the cytosine base in RNA” (Bioorg Med Chem, 2010)
Active and inactive are the calls of the source. The rule behind the calls is not given here.

Columns and labels:
Format in all cases: nucleic-acid assay
Nucleic Acid [1] = experiment: Binding affinity to FAM-tagged d-(GAAAYAAGAGGAAAGA)-DNA assessed as crosslinking at 10 uM by alkylation method
Outline: (§1)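 Reactive ODN at 10 µM with 1 µM FAM-labeled target DNA or RNA in 100 mM NaCl, 50 mM MES pH 5 plus RNase OUT, mixed at 0 °C and then incubated at 37 °C. Reactions were stopped at set times with formamide/EDTA/bromophenol blue buffer. Products were resolved on 15% denaturing polyacrylamide gel with 7 M urea, and FAM band intensities were quantified to give crosslinking yield.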

Nucleic Acid [2] = experiment: Binding affinity to FAM-tagged r-(GAAAYAAGAGGAAAGA)-RNA assessed as crosslinking at 10 uM by alkylation method; outline: as §1
Nucleic Acid [3] = experiment: Binding affinity to r-(CGCUGGGCGUUAAUCAAAGAGGCGAAC)-RNA assessed as melting temperature at 1.5 uM by UV-visible spectrophotometry
Outline: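 Each strand at 1.5 µM: ODN plus complementary 27-mer RNA in 100 mM NaCl, 50 mM MES pH 5. Samples were heated at 85 °C for 10 min and cooled slowly. Melting curves were recorded at 260 nm while warming 20 to 80 °C at 1.0 °C/min to obtain Tm.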

| Activity (Nucleic Acid [1]) | Activity (Nucleic Acid [2]) | Tm (Nucleic Acid [3]) | Structure (SMILES) |
| --- | --- | --- | --- |
| inactive | inactive | – | CSCCc1nc(N)nc2c1ncn2CCCC[C@H]1C[C@H](OP(=O)(O)OC[C@H]2O[C@@H](n3cc(C)c(=O)[nH]c3=O)C[C@@H]2OP(=O)(O)OC[C@H]2O[C@@H](n3cc(C)c(=O)[nH]c3=O)C[C@@H]2OP(=O)(O)OC[C@H]2O[C@@H](n3ccc(N)nc3=O)[C@H](O)[C@@H]2OP(=O)(O)OC[C@H]2O[C@@H](n3cc(C)c(=O)[nH]c3=O)C[C@@H]2OP(=O)(O)OC[C@H]2O[C@@H](n3ccc(N)nc3=O)[C@H](O)[C@@H]2OP(=O)(O)OC[C@H]2O[C@@H](n3ccc(N)nc3=O)[C@H](O)[C@@H]2OP(=O)(O)OC[C@H]2O[C@@H](n3cc(C)c(=O)[nH]c3=O)C[C@@H]2OP(=O)(O)OC[C@H]2O[C@@H](n3cc(C)c(=O)[nH]c3=O)C[C@@H]2OP(=O)(O)OC[C@H]2O[C@@H](n3cc(C)c(=O)[nH]c3=O)C[C@@H]2OP(=O)(O)OC[C@H]2O[C@@H](n3ccc(N)nc3=O)[C@H](O)[C@@H]2OP(=O)(O)OC[C@H]2O[C@@H](n3cc(C)c(=O)[nH]c3=O)C[C@@H]2OP(=O)(O)O)[C@@H](COP(=O)(O)O[C@H]2C[C@H](n3cc(C)c(=O)[nH]c3=O)O[C@@H]2COP(=O)(O)O[C@H]2C[C@H](n3cc(C)c(=O)[nH]c3=O)O[C@@H]2COP(=O)(O)O[C@H]2C[C@H](n3cc(C)c(=O)[nH]c3=O)O[C@@H]2COP(=O)(O)O[C@H]2[C@@H](O)[C@H](n3ccc(N)nc3=O)O[C@@H]2CO)O1 |
| – | – | 55.8 °C | Cc1cn([C@H]2C[C@H](OP(=O)(O)OC[C@H]3O[C@@H](n4cc(C)c(=O)[nH]c4=O)C[C@@H]3OP(=O)(O)OC[C@H]3O[C@@H](n4ccc(N)nc4=O)[C@H](O)[C@@H]3OP(=O)(O)OC[C@H]3O[C@@H](n4cnc5c(=O)[nH]c(N)nc54)[C@H](O)[C@@H]3OP(=O)(O)OC[C@H]3O[C@@H](n4ccc(N)nc4=O)[C@H](O)[C@@H]3OP(=O)(O)OC[C@H]3O[C@@H](n4ccc(N)nc4=O)[C@H](O)[C@@H]3OP(=O)(O)OC[C@H]3O[C@@H](n4cc(C)c(=O)[nH]c4=O)C[C@@H]3OP(=O)(O)OC[C@H]3O[C@@H](n4ccc(N)nc4=O)[C@H](O)[C@@H]3OP(=O)(O)OC[C@H]3O[C@@H](n4cc(C)c(=O)[nH]c4=O)C[C@@H]3OP(=O)(O)OC[C@H]3O[C@@H](n4cc(C)c(=O)[nH]c4=O)C[C@@H]3OP(=O)(O)OC[C@H]3O[C@@H](n4cc(C)c(=O)[nH]c4=O)C[C@@H]3OP(=O)(O)OC[C@H]3O[C@@H](n4cnc5c(=O)[nH]c(N)nc54)[C@H](O)[C@@H]3OP(=O)(O)OC[C@H]3O[C@@H](n4cnc5c(N)ncnc54)[C@H](O)[C@@H]3OP(=O)(O)OC[C@H]3O[C@@H](n4cc(C)c(=O)[nH]c4=O)C[C@@H]3OP(=O)(O)OC[C@H]3O[C@@H](n4cc(C)c(=O)[nH]c4=O)C[C@@H]3OP(=O)(O)OC[C@H]3O[C@@H](n4cnc5c(N)ncnc54)[C@H](O)[C@@H]3OP(=O)(O)OC[C@H]3O[C@@H](n4cnc5c(N)ncnc54)[C@H](O)[C@@H]3OP(=O)(O)OC[C@H]3O[C@@H](n4ccc(N)nc4=O)[C@H](O)[C@@H]3OP(=O)(O)OC[C@H]3O[C@@H](n4cnc5c(=O)[nH]c(N)nc54)[C@H](O)[C@@H]3OP(=O)(O)OC[C@H]3O[C@@H](n4ccc(N)nc4=O)[C@H](O)[C@@H]3OP(=O)(O)OC[C@H]3O[C@@H](n4ccc(N)nc4=O)[C@H](O)[C@@H]3OP(=O)(O)O)[C@@H](CO)O2)c(=O)[nH]c1=O |
| inactive | inactive | – | CSCCc1nc(N)nc2c1ncn2[C@H]1C[C@H](OP(=O)(O)OC[C@H]2O[C@@H](n3cc(C)c(=O)[nH]c3=O)C[C@@H]2OP(=O)(O)OC[C@H]2O[C@@H](n3cc(C)c(=O)[nH]c3=O)C[C@@H]2OP(=O)(O)OC[C@H]2O[C@@H](n3ccc(N)nc3=O)[C@H](O)[C@@H]2OP(=O)(O)OC[C@H]2O[C@@H](n3cc(C)c(=O)[nH]c3=O)C[C@@H]2OP(=O)(O)OC[C@H]2O[C@@H](n3ccc(N)nc3=O)[C@H](O)[C@@H]2OP(=O)(O)OC[C@H]2O[C@@H](n3ccc(N)nc3=O)[C@H](O)[C@@H]2OP(=O)(O)OC[C@H]2O[C@@H](n3cc(C)c(=O)[nH]c3=O)C[C@@H]2OP(=O)(O)OC[C@H]2O[C@@H](n3cc(C)c(=O)[nH]c3=O)C[C@@H]2OP(=O)(O)OC[C@H]2O[C@@H](n3cc(C)c(=O)[nH]c3=O)C[C@@H]2OP(=O)(O)OC[C@H]2O[C@@H](n3ccc(N)nc3=O)[C@H](O)[C@@H]2OP(=O)(O)OC[C@H]2O[C@@H](n3cc(C)c(=O)[nH]c3=O)C[C@@H]2OP(=O)(O)O)[C@@H](COP(=O)(O)O[C@H]2C[C@H](n3cc(C)c(=O)[nH]c3=O)O[C@@H]2COP(=O)(O)O[C@H]2C[C@H](n3cc(C)c(=O)[nH]c3=O)O[C@@H]2COP(=O)(O)O[C@H]2C[C@H](n3cc(C)c(=O)[nH]c3=O)O[C@@H]2COP(=O)(O)O[C@H]2[C@@H](O)[C@H](n3ccc(N)nc3=O)O[C@@H]2CO)O1 |
| inactive | inactive | – | CSCCc1nc(N)nc2c1ncn2C[C@H]1C[C@H](OP(=O)(O)OC[C@H]2O[C@@H](n3cc(C)c(=O)[nH]c3=O)C[C@@H]2OP(=O)(O)OC[C@H]2O[C@@H](n3cc(C)c(=O)[nH]c3=O)C[C@@H]2OP(=O)(O)OC[C@H]2O[C@@H](n3ccc(N)nc3=O)[C@H](O)[C@@H]2OP(=O)(O)OC[C@H]2O[C@@H](n3cc(C)c(=O)[nH]c3=O)C[C@@H]2OP(=O)(O)OC[C@H]2O[C@@H](n3ccc(N)nc3=O)[C@H](O)[C@@H]2OP(=O)(O)OC[C@H]2O[C@@H](n3ccc(N)nc3=O)[C@H](O)[C@@H]2OP(=O)(O)OC[C@H]2O[C@@H](n3cc(C)c(=O)[nH]c3=O)C[C@@H]2OP(=O)(O)OC[C@H]2O[C@@H](n3cc(C)c(=O)[nH]c3=O)C[C@@H]2OP(=O)(O)OC[C@H]2O[C@@H](n3cc(C)c(=O)[nH]c3=O)C[C@@H]2OP(=O)(O)OC[C@H]2O[C@@H](n3ccc(N)nc3=O)[C@H](O)[C@@H]2OP(=O)(O)OC[C@H]2O[C@@H](n3cc(C)c(=O)[nH]c3=O)C[C@@H]2OP(=O)(O)O)[C@@H](COP(=O)(O)O[C@H]2C[C@H](n3cc(C)c(=O)[nH]c3=O)O[C@@H]2COP(=O)(O)O[C@H]2C[C@H](n3cc(C)c(=O)[nH]c3=O)O[C@@H]2COP(=O)(O)O[C@H]2C[C@H](n3cc(C)c(=O)[nH]c3=O)O[C@@H]2COP(=O)(O)O[C@H]2[C@@H](O)[C@H](n3ccc(N)nc3=O)O[C@@H]2CO)O1 |
